Compound activity (PubChem BioAssay)
Rows were chosen to be rich in hits. Some 1.9% of all compounds tested hit in one or more screens of this group.
Rin1-Abl PPI inh = human Rin1-Abl interaction inhibition. actives 0.4% (n = 360,000). P00519+Q13671. AID 588664. inhibition, % at 7.35 µM. TR-FRET Rin1/Abl binding, biochemical; in the data active means inhibition above about 5%, passing the limit was not always enough
SR-BI DiI inh = blocks mouse SR-BI lipid uptake from DiI-HDL | actives 0.96% (n = 320,000) | AID 488896 | Q61009 | ldlA[mSR-BI] CHO cells, DiI-HDL uptake fluorescence, 3 h | inhibition, % at 12.5 µM;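 active means mean replicate inhibition of at least 70% and a set share of replicates each scoring 70 or more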;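 further: 0% = median of neutral control wells and 100% = median of positive control wells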
GRK2 inh = inhibitors of human GRK2 displacing RNA aptamer; P25098; bead flow cytometry, FAM-aptamer displacement from GRK2; inhibition of aptamer binding, % at 10 µM; actives 0.59% (n = 330,000); AID 488847;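 active means inhibition of aptamer binding above 40%, roughly 3 SD of noise, on plates passing a quality check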;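 further: median bead fluorescence of bound FAM aptamer so fluorescent compounds give negative values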
Target sequence (P25098 whole entry, looked up): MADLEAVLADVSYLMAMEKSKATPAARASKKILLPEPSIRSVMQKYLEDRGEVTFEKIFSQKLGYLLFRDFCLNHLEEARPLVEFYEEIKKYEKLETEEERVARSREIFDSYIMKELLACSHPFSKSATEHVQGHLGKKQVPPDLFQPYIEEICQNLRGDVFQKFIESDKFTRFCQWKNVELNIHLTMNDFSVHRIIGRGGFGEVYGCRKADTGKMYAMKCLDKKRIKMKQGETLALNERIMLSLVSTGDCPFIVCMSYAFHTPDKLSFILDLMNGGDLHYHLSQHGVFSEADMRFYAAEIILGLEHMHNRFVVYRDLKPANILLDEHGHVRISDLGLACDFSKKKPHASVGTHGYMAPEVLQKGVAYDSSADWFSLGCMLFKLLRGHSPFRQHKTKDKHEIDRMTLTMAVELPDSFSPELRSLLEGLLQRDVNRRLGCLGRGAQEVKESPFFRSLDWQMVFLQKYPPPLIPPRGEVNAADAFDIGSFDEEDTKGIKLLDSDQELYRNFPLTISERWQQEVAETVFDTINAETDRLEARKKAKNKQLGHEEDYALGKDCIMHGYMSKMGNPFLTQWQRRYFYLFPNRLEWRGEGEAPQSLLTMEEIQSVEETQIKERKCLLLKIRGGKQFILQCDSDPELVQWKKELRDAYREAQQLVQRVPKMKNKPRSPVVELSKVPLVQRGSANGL
SR-BI DiI-HDL act = enhances SR-BI lipid uptake from DiI-HDL | AID 504775 | CHO ldlA[mSR-BI] cells, DiI-HDL uptake fluorescence, 3 h; 100 = double the neutral-control signal | actives 0.096% (n = 320,000) | activation, % at 12.5 µM;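 active means mean replicate activation of at least 60% and every replicate at or above 60%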;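 further: 0% = median plate neutral-control signal and 100% = twice that signal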
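Test system: SR-BI-overexpressing, LDLR-lacking CHO cells; Medium: Ham's F12 with 0.5% BSA, HEPES 25 mM, pH 7.4; Schedule: 3 h, 37 °C; Technique: bottom-read fluorescence, 550/595 nm.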
GRK2 CP1 = confirmation of human GRK2 inhibitors displacing RNA aptamer | actives 4% (n = 2,000) | shares compounds with GRK2 inh | bead-bound GRK2, FAM-aptamer displacement, flow cytometry | aptamer displacement, % at 10 µM;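 active means aptamer displacement above 40%, near three times the noise of non-fluorescent compounds, on plates passing quality checks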;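 further: negative values mostly reflect intrinsic compound fluorescence rather than true enhancement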
Aptamer quench 1 = quenches fluorescent RNA aptamer, GRK2 hit artifact | shares compounds with GRK2 inh | Fluorescent RNA aptamer beads, quenching, flow cytometry; stronger effect = higher value | fluorescence change (kMESF span), kMESF (no concentration beside the values) | 110 tested, under 10 active;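 active means compounds whose bead fluorescence drops by more than 37 kMESF across the dose range, marking them as dye quenchers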
Aptamer quench SP = aptamer fluorescence quenching in GRK2 counter-screen. shares compounds with GRK2 inh. Carboxyfluorescein RNA aptamer on beads, flow cytometry quenching; stronger effect = lower value. 2,000 tested, under 10 active. fluorescence response (% of DMSO), % at 10 µM;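 active means compounds that quench the bead-bound fluorescent RNA probe, cutting fluorescence to under half of the solvent control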;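 further: counterscreen run without GRK2 so only probe quenching by compound is measured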
GRK2 confirm 2 = confirmation of human GRK2 inhibitors binding RNA aptamer site. shares compounds with GRK2 inh. bead-bound GRK2, FAM-aptamer displacement, flow cytometry. inhibition of aptamer binding, % at 10 µM. 360 tested, under 10 active. AID 504782;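 active means inhibition of aptamer binding above 40%, about triple the noise seen with nonglowing compounds, on plates passing quality control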;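 further: negative values mostly come from compounds that fluoresce themselves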
FAM quench CP2 = quenches fluorescent RNA aptamer, GRK2 hit artifact; fluorescence response vs DMSO, % at 10 µM; carboxyfluorescein RNA aptamer beads, flow cytometry quenching; stronger effect = lower value; AID 588494; shares compounds with GRK2 inh; 360 tested, under 10 active;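 active means response vs DMSO under 50%, meaning signal dropped by over half, treated as fluorescence quencher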;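 further: labelled aptamer on streptavidin beads without GRK2 as a quench counter-screen; 100% = bead fluorescence of DMSO wells and lower means quenching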
FAM quench DR = counter-screen for GRK2 aptamer binding inhibitors: aptamer fluorescence quenching; fluorescence ratio to DMSO, % at 11.1 µM; 35 tested, under 10 active; Bead-bound FAM RNA aptamer fluorescence quenching, flow cytometry; stronger effect = lower value; shares compounds with GRK2 inh;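 active means compounds that dim the fluorescent label, raw bead signal shifting by over 33 units between lowest and highest dose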
* = called active by the depositor; u = inconclusive; x = not tested or not shown.

SMILES | Rin1-Abl PPI inh | SR-BI DiI inh | GRK2 inh | SR-BI DiI-HDL act | GRK2 CP1 | Aptamer quench SP | others
COc1ccc(OCCOC(=O)CNC(=O)c2ccc(F)cc2)cc1 | 2 | x | x | x | x | x
O=C1CN(C(=O)c2ccccc2F)c2ccccc2N1 | 1 | -1 | 48* | 1 | 1 | 96
COc1ccc(-c2nn(-c3ccccc3)cc2CNCc2cccnc2)c(F)c1 | 0 | 8 | 47* | -8 | -4 | 101
O=C(OCC(=O)N1CCN(C(=O)c2ccco2)CC1)c1ccccc1 | -2 | 0 | 78* | 0 | -3 | 111
COc1ccc(/C=C(\NC(=O)c2ccc(OC)cc2)C(=O)Nc2ccc(C(=O)O)cc2)cc1 | 0 | -8 | 1 | 8 | x | x
Cc1ccccc1C1c2[nH]c3ccccc3c2C[C@H]2C(=O)N(C3CCN(Cc4ccccc4)CC3)CC(=O)N12 (stereo partly drawn) | 3 | 14 | 0 | -14 | -20 | 105
CC(=O)Nc1cccc(-n2nnc(SCC(=O)Nc3ccc(F)c(Cl)c3)n2)c1 | 0 | 12 | 86* | -12 | 1 | 99
COc1cccc(CN2CCC(C)(Oc3cccc(Cl)c3)C2)c1OC (stereo not drawn) | -5 | x | x | x | x | x
CC(Oc1cccnc1[N+](=O)[O-])C(=O)N1CCc2ccccc21 (stereo not drawn) | 5 | 1 | 33 | -1 | 2 | 104
CCOC(=O)C1=C(CS(=O)(=O)c2ccccc2)NC(=O)NC1c1ccc(OC)c(OC)c1 (stereo not drawn) | -3 | 9 | 40 | -9 | 1 | 101
CCN(CC)c1ccc(CNc2ccc3c(c2)ncn3C(C)(C)C)cc1 | -1 | -11 | 0 | 11 | x | x
COc1ccc(OC)c(C2=NO[C@@H]3C(=O)N(c4cc(Cl)ccc4OC)C(=O)[C@H]23)c1 | 1 | -11 | 2 | 11 | x | x | GRK2 confirm 2=5;FAM quench CP2=u
CN(C)CCNC(=O)c1ccc(CS(=O)(=O)c2c(Cl)cccc2Cl)o1 | -1 | -23 | 0 | 23 | x | x
CCOc1ccc(-n2nc(C(=O)NC3CCCCC3)c3ccccc3c2=O)cc1 | 1 | -8 | 81* | 8 | -4 | 102
CCSc1nnc(SCC(=O)Nc2cc(C)on2)s1 | 5 | -33 | 15 | 33 | x | x
COc1cc(/C=C2\C(=O)N(c3ccccc3)N=C2C)ccc1Oc1ccc([N+](=O)[O-])cc1[N+](=O)[O-] | -1 | -3 | 4 | 3 | x | x
COc1cc(/C=C2\SC(=S)N(NC(C)=O)C2=O)ccc1OC(=O)c1ccco1 | -1 | 9 | 0 | -9 | 2 | 95
O=C(N/N=C/c1cc([N+](=O)[O-])ccc1N1CCCCCC1)c1ccccn1 | -4 | 80* | 84* | -80 | 2 | 97
COc1ccccc1CNC(=O)COC(=O)Cc1ccc(Br)cc1 | 2 | -8 | 2 | 8 | x | x
CNc1nc(-c2ccc3c(c2)CCN3C(=O)c2cccc(F)c2)cs1 | -2 | x | 2 | x | x | x
O=C(COc1cc(Cl)c(Cl)cc1Cl)N1CCN(c2ccccn2)CC1 | 2 | -3 | 95* | 3 | -2 | 95
CC1(C)C2CC=C(/C=N/NC(=O)c3ccc(O)cc3)C1C2 (stereo not drawn) | 3 | -3 | 74* | 3 | -1 | 97
COc1ccc(C(=O)NCC(=O)OCc2ccc(Cl)cc2Cl)cc1OC | 6 | -8 | 3 | 8 | x | x
O=C(Nc1ccccc1)C(=O)Nc1ccccn1 | 3 | 3 | 47* | -3 | 0 | 92
COCC(=O)Nc1nc2n(n1)C(c1ccccc1Cl)CC(c1ccc(OC)cc1)N2 (stereo not drawn) | 0 | 8 | 0 | -8 | x | x
SMILES | Rin1-Abl PPI inh | SR-BI DiI inh | GRK2 inh | SR-BI DiI-HDL act | GRK2 CP1 | Aptamer quench SP | others
CCCc1cc(=O)[nH]c(SCC(=O)c2c[nH]c3ccccc23)n1 | 5 | -37 | 59* | 37 | -2 | 116
Cc1onc(-c2ccccc2Cl)c1C(=O)Nc1sc2c(c1C#N)CCC2 | -6 | 38 | 1 | -38 | x | x
COC(=O)C(NC(=O)c1ccco1)(Nc1nc(C2CC2)cs1)C(F)(F)F (stereo not drawn) | -3 | -7 | 90* | 7 | -4 | 102
NS(=O)(=O)c1ccc(NC(=O)CSC2=NC(=O)C(c3ccccc3)C(=O)N2)cc1 (stereo not drawn) | 1 | 3 | 100* | -3 | -1 | 101
CCCOc1ccc(Cl)cc1/C=C1/C(=O)ON=C1C | 1 | 0 | 0 | 0 | x | x
COc1ccc(CNC(=O)c2cccc(NC(=O)c3ccccc3)c2)cc1 | 8 | 65 | 2 | -65 | 3 | 104
Cc1cccc(C)c1NC(=O)CSc1nnc(-c2ccco2)c(-c2ccco2)n1 | -1 | -39 | 47* | 39 | 14 | 100
Cc1nc2c(sc(=S)n2Cc2ccco2)c(=O)n1CC(=O)Nc1ccccc1Cl | -1 | -18 | 84* | 18 | -4 | 118
COC(=O)C(NC(=O)c1ccco1)(Nc1cc(C)ccn1)C(F)(F)F (stereo not drawn) | 3 | -22 | 2 | 22 | x | x
CCc1ccc(CNc2ccc3c(c2)ncn3C(C)(C)C)cc1 | 2 | 18 | 0 | -18 | -6 | 98
Cc1cc(S(=O)(=O)N2CCCCC2CCNC(=O)C(=O)NCc2cccnc2)ccc1F (stereo not drawn) | -2 | -19 | 100* | 19 | 1 | 104
COc1ccc(-c2cc(C(=O)NCCc3ccc(S(N)(=O)=O)cc3)c3ccccc3n2)cc1 | 1 | 56 | 2 | -56 | x | x
CN(C)CCNc1c2c(nc3ccccc13)CCC2 | -5 | 6 | 0 | -6 | x | x | GRK2 confirm 2=4;FAM quench CP2=100
COc1ccc(-c2sc3cc(OC)c(OC)cc3c2C#CC2(O)CCCCC2)cc1 | 1 | 61 | 83* | -61 | -3 | 96
O=C(NCc1ccc(F)cc1)C1CCCN(S(=O)(=O)c2ccc(-n3cnnn3)cc2)C1 (stereo not drawn) | 4 | -32 | 2 | 32 | 3 | 99
Cc1noc(C)c1COc1cccc(C(=O)NCc2cccc(Cl)c2)c1 | -6 | 6 | 5 | -6 | -3 | 100
O=C(CCS(=O)(=O)c1ccc(Br)s1)Nc1ccccc1Br | -2 | 4 | 88* | -4 | 12 | 94 | Aptamer quench 1=-5.6;FAM quench DR=98
COc1ccc(/C=C/C(=O)Nc2cccc(S(=O)(=O)NC3=NCCCCC3)c2)cc1 | -4 | x | 8 | x | x | x
